Activity calls are given as the source filed them. The rule behind the calls is not given here.

Data set [1] relates to HeLa. Briefly: Cell cycle arrest in human HeLa cells assessed as accumulation at S phase at 7 uM after 48 hrs by propidium iodide staining -based flow cytometry (reference value: 26.3 %). It counts as functional. The procedure, abridged:
(§1)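 HeLa seeded at 100 000 cells/well, treated next day with 0.78, 7 or 21 µM for 24, 48 or 72 h. Adherent plus floating cells collected, PBS-washed, fixed overnight in 70% ethanol at −20 °C, RNase A 30 µg/ml 1 h RT, propidium iodide 16.7 µg/ml 30 min dark; DNA content by flow cytometry, phase percentages including subG1 reported.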

The subject of data set [2] is HeLa. Description: Cell cycle arrest in human HeLa cells assessed as accumulation at G0/G1 phase at 21 uM after 24 hrs by propidium iodide staining -based flow cytometry (reference value: 60.6 %). The data set is classed as functional. An outline of the steps: as §1
The test system of data set [3] is HeLa. Description: Cell cycle arrest in human HeLa cells assessed as accumulation at subG1 phase at 21 uM after 72 hrs by propidium iodide staining -based flow cytometry (reference value: 7.2 %). The data set is classed as functional. An outline of the steps: as §1
In data set [4] the test system is HeLa. Description: Induction of apoptotis in human HeLa cells assessed as cleavage of apoptotic protein PARP at 7 uM after 48 hrs by Western blot analysis. The data set is classed as functional, cell-based. The procedure, abridged: (§2)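 HeLa cells were treated for 48 h at 7 µM and analysed by Western blot (10% SDS gels, nitrocellulose, HRP secondary, ECL, ERK2 loading control) for cleavage of apoptotic proteins. Antibodies: anti-PARP 1:4000; anti-caspase-3 and anti-caspase-8 1:1000; rabbit polyclonal anti-caspase-9 1:1000.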

The subject of data set [5] is HeLa. Briefly: Cell cycle arrest in human HeLa cells assessed as accumulation at G0/G1 phase at 0.78 uM after 48 hrs by propidium iodide staining -based flow cytometry (reference value: 63.8 %). The data set is classed as functional. An outline of the steps: as §1
The subject of data set [6] is HeLa. Description: Induction of Grp78 expression in human HeLa cells at 7 uM after 16 to 48 hrs by Western blot analysis. The data set is classed as functional, cell-based. The procedure, abridged:
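Logarithmically growing HeLa cells were exposed to varying concentrations for 48 h, or to 7 µM for varying times. Cell extracts were run on 10% SDS gels and transferred to nitrocellulose. Membranes were blocked in 5% milk and probed with anti-Grp78 (1:1000, overnight, 4 °C), then an HRP secondary (1:5000, 2 h, RT). Detection was by ECL, with ERK2 reprobing as the loading control.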

Data set [7] deals with HeLa. Description: Induction of apoptotis in human HeLa cells assessed as morphological changes at 7 uM after 48 hrs by acridine orange and […] staining based epifluorescent microscopic analysis. It counts as functional, cell-based. An outline of the steps:
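After 48 h at 7 µM, adherent and floating HeLa cells were pooled and resuspended in medium. AO (15 µg/mL stock) and EtBr (50 µg/mL stock) were added. Under epifluorescence, apoptosis was scored from condensed chromatin and apoptotic bodies, which distinguish it from necrosis.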

Data set [8] concerns HeLa. Description: Induction of apoptotis in human HeLa cells assessed as cleavage of procaspase 8 at 7 uM after 48 hrs by Western blot analysis. The data set is classed as functional, cell-based. The procedure, abridged:
as §2

Data set [9] relates to RT-112. Description: Cytotoxicity against human RT112 cells after 72 hrs by MTT assay. It counts as functional, cell-based. The settings on record: RT-112, 72 h. An outline of the steps: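 MTT assay: 3000 cells/well seeded, compound added next day, each concentration in quadruplicate, 72 h at 37 °C; medium replaced with 20 µg MTT/well for 4 h, formazan dissolved in DMSO, OD 545 nm. […] Fibroblasts: normal skin fibroblasts from donor, DMEM/10% FBS, used at 32 and 36 population doublings.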

Data set [10] deals with HeLa. Briefly: Induction of apoptotis in human HeLa cells assessed as cleavage of procaspase 3 at 7 uM after 48 hrs by Western blot analysis. The data set is classed as functional, cell-based. The procedure, abridged:
as §2

The nature of data set [11]: Therapeutic index, ratio IC50 for human SW480 cells to IC50 for normal human fibroblasts. The data set is classed as cell-based. The settings on record: SW480 cells versus normal human fibroblasts, read-out: Ratio IC50. The procedure, abridged: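 IC50 values came from an MTT assay. Cells were seeded at 3000 per well and dosed the next day, with each concentration in quadruplicate. After 72 h at 37 °C, MTT (20 µg/well) was added for 4 h; formazan was dissolved in DMSO and read at 545 nm. Each experiment was done three times. Normal skin fibroblasts were used at 32 and 36 population doublings. T.I. = tumor-cell IC50 / fibroblast IC50.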

The test system of data set [12] is HeLa. Description: Cell cycle arrest in human HeLa cells assessed as accumulation at S phase at 0.78 uM after 24 hrs by propidium iodide staining -based flow cytometry (reference value: 27.7 %). The data set is classed as functional. The procedure, abridged: as §1
In data set [13] the test system is Nucleic Acid. Description: Binding affinity to calf thymus DNA assessed as change in melting temperature at compound to DNA ratio of 0.3. It counts as nucleic-acid assay. As to conditions: Bos taurus. An outline of the steps:
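ct-DNA sonicated, filtered, in Na-cacodylate buffer pH 7, I = 0.05 mol dm-3, 2 x 10^-5 mol dm-3 (as phosphate, ε260 = 6600); compound/DNA ratio 0.3. Absorbance at 260 nm followed versus temperature, compound absorbance subtracted, curves normalized. Tm taken from first-derivative maximum, confirmed by tangent method; ΔTm = Tm(complex) − Tm(free DNA), mean of ≥2 runs, error ±0.5 °C.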

As for `CC(=O)N(/N=N/c1ccc([N+](=O)[O-])cc1Cl)c1ccc([N+](=O)[O-])cc1Cl`, the Activity in data set [1] is reported as 14.2%; in data set [2] it was 69.3%; in [3] it was 80.2%; in [5] it was 74.5%; in data set [12], 15.1%. For the same molecule, the outcome in data set [4], in data set [6], in data set [7], in data set [8] and in data set [10] was Active. Further, the IC50 in [9] was 7.2 µM. Moreover, the selectivity ratio in data set [11] amounted to 0.038. Moreover, the outcome in [13] was inactive.
